Published values pooled from the literature.
Each line is one published result; the experiments were not run side by side.
Organism: Leishmania donovani
Observed: parasite growth

COc1ccccc1-c1n[nH]c2nc(NC3CCN(C(=O)Cc4ccc(OCCOCCN)cc4)CC3)ncc12  EC50 (THP-1; intracellular, amastigote): 26.7 µM
CCCCCCCCCCCCCCCCOP(=O)([O-])OCC[N+](C)(C)C  inhibition (resazurin; 25 µM; 72 h; promastigote): 100%
c1ccc(-c2nc(N3CCCC3)c3ccccc3n2)nc1  IC50 (THP-1; intracellular, amastigote): 2.5 µM
C[C@@H]1[C@H](O)[C@@H](C)/C=C/C=C/C=C/C=C/C=C/C=C/C=C/[C@H](O[C@@H]2O[C@H](C)[C@@H](O)[C@H](N)[C@@H]2O)C[C@@H]2O[C@](O)(C[C@@H](O)C[C@@H](O)[C@H](O)CC[C@@H](O)C[C@@H](O)CC(=O)O[C@H]1C)C[C@H](O)[C@H]2C(=O)O  IC90 (resazurin; 72 h; promastigote): 1.8 µg/mL
COc1cc(NC(C)CCCNC(=S)NCCCC(C)Nc2cc(OC)cc3cccnc23)c2ncccc2c1.Cl.Cl (stereo not drawn)  IC50 (resazurin; promastigote): 4 to 9 µg/mL
COc1ccccc1-c1n[nH]c2nc(N[C@H]3CC[C@H](NS(=O)(=O)CCCOCCOCCN)CC3)ncc12  EC50 (amastigote): 4.21 µM
N=C(N)c1ccc(OCCCCCOc2ccc(C(=N)N)cc2)cc1  IC50 (resazurin; promastigote): 1 µg/mL
Fc1cccc(Nc2nc(-c3ccccn3)nc3ccccc23)c1  IC50 (imaging; THP-1; intracellular, amastigote): 0.79 µM
COc1ccccc1-c1n[nH]c2nc(N[C@H]3CC[C@H](NS(=O)(=O)CCCOCCOCCNC(=O)OC(C)(C)C)CC3)ncc12  EC50 (amastigote): 1.36 µM
C[C@@H]1[C@H](O)[C@@H](C)/C=C/C=C/C=C/C=C/C=C/C=C/C=C/[C@H](O[C@@H]2O[C@H](C)[C@@H](O)[C@H](N)[C@@H]2O)C[C@@H]2O[C@](O)(C[C@@H](O)C[C@@H](O)[C@H](O)CC[C@@H](O)C[C@@H](O)CC(=O)O[C@H]1C)C[C@H](O)[C@H]2C(=O)O  IC90 (MTT; 48 h; promastigote): 5.4 µM
COc1ccccc1-c1n[nH]c2nc(NC3CCN(C(=O)Cc4ccc(OCCOCCNC(=O)OC(C)(C)C)cc4)CC3)ncc12  EC50 (amastigote): 4.2 µM
CCCCCCCC/C=C\CCCCCCCCCCCCOP(=O)([O-])OCC[N+](C)(C)C  inhibition (resazurin; 50 µM; 72 h; promastigote): 108%
